# Active and inactive are the calls of the source. The rule behind the calls is not given here.
# Assays:
# [1] = biological target: T1, Probable G-protein coupled receptor 139 (Homo sapiens, UniProt Q6DWJ6); assay: Agonist activity at human GPR139 receptor expressed in HEK293 cells assessed as calcium mobilization by FLIPR assay; format: functional, cell-based
# T1 sequence (Q6DWJ6 whole entry): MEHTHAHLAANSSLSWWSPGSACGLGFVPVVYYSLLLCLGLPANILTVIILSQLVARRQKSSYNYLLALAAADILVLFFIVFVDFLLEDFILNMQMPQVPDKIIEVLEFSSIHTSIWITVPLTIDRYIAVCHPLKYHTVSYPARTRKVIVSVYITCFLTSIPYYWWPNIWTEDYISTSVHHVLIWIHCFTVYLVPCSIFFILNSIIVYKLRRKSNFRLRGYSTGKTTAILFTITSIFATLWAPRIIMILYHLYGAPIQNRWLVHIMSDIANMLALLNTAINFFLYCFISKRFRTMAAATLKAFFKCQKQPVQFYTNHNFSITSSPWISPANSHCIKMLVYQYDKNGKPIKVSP
# [2] = Efflux ratio of apparent permeability from basolateral to apical side to apical to basolateral side in MDCK cells; format: ADME, cell-based, Canis lupus familiaris; details: dog
# Method in brief: (§1)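 Permeability was measured in MDR1-transfected Madin Darby canine kidney (MDR1-MDCK) cells. Papp is given in units of 1 × 10–6 cm/s. The efflux ratio is Papp basal-to-apical divided by Papp apical-to-basal.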
# Cytochrome P450 2C19 = Cytochrome P450 2C19 (Homo sapiens, UniProt P33261); assay: Inhibition of CYP2C19 in human liver microsomes using S-mephenytoin as substrate up to 10 uM by LC-MS/MS analysis; format: ADME
# Cytochrome P450 2C19, sequence (P33261 whole entry): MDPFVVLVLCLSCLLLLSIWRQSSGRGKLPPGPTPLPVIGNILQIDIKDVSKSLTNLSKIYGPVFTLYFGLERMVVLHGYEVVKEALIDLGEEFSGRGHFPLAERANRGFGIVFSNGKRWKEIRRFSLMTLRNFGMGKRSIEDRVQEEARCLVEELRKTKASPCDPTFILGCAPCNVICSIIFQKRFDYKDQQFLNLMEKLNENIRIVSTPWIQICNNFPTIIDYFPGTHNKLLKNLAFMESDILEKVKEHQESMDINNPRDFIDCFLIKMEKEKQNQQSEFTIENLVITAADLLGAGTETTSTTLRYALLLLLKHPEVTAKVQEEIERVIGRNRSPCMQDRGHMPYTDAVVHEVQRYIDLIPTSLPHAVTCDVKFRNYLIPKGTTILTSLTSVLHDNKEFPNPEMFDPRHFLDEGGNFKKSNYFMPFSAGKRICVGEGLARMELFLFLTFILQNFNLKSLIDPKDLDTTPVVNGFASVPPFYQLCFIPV
# [3] = Aqueous solubility of the compound in 30 mM phosphate buffer at pH 2 after 3 days; format: physicochemical
# [4] = Fraction unbound in rat plasma at 0.1 to 10 uM after 6 hrs by LC-MS/MS analysis; format: ADME, cell-free
# Cytochrome P450 2C9 = Cytochrome P450 2C9 (Homo sapiens, UniProt P11712); assay: Inhibition of CYP2C9 in human liver microsomes using diclofenac as substrate up to 10 uM by LC-MS/MS analysis; format: ADME
# Cytochrome P450 2C9, sequence (P11712 whole entry): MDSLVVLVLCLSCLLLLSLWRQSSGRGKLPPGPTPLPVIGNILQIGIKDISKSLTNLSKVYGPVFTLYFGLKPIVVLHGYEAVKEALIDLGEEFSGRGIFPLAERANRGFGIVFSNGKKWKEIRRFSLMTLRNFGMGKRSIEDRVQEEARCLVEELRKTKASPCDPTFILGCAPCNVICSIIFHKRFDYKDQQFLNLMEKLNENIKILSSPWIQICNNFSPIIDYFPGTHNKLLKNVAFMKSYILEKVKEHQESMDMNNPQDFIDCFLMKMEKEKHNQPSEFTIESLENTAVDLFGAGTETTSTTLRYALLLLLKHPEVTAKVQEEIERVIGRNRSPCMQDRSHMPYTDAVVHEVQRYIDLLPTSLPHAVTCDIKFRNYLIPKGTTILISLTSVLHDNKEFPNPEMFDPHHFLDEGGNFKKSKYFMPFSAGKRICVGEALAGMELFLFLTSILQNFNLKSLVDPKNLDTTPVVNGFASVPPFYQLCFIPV
# Cytochrome P450 2D6 = Cytochrome P450 2D6 (Homo sapiens, UniProt P10635); assay: Inhibition of CYP2D6 in human liver microsomes using dextromethorphan as substrate up to 10 uM by LC-MS/MS analysis; format: ADME
# Cytochrome P450 2D6, sequence (P10635 whole entry): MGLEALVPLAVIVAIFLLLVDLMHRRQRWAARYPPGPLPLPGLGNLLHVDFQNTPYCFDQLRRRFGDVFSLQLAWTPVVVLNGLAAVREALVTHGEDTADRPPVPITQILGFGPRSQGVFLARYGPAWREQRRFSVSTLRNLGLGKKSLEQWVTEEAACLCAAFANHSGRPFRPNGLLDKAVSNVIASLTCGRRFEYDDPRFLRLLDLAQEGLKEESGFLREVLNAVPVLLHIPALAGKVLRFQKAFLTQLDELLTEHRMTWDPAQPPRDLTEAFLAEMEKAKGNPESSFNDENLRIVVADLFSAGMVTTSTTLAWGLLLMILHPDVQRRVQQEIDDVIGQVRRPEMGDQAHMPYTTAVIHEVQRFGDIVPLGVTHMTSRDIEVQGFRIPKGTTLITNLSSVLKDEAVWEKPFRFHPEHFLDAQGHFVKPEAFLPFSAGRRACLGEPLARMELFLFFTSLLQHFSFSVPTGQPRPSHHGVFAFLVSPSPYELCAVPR
# [5] = Aqueous solubility of the compound in 30 mM phosphate buffer at pH 7 after 3 days; format: physicochemical
# [6] = Fraction unbound in human plasma at 0.1 to 10 uM after 6 hrs by LC-MS/MS analysis; format: ADME, cell-free
# Cytochrome P450 3A4 = Cytochrome P450 3A4 (Homo sapiens, UniProt P08684); assay: Inhibition of CYP3A4 in human liver microsomes using midazolam as substrate up to 10 uM by LC-MS/MS analysis; format: ADME
# Cytochrome P450 3A4, sequence (P08684 whole entry): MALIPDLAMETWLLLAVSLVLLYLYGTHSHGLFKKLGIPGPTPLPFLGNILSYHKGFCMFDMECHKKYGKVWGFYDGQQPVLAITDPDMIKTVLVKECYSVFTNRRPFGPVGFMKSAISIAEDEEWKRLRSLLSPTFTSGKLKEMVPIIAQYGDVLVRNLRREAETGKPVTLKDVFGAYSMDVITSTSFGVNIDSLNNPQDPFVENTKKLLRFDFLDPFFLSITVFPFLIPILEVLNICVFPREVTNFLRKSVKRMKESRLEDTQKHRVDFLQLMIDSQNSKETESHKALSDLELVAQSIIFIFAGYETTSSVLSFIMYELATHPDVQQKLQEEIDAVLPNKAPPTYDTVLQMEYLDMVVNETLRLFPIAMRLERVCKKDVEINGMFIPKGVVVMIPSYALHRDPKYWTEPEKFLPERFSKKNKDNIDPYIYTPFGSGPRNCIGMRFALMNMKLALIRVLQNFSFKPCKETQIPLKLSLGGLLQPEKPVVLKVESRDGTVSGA
# [7] = Extraction ratio in rat liver microsomes at 1 uM after 1 hr by LC-MS/MS analysis; format: ADME; details: read-out: ERH
# Method in brief: (§2)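 Extraction ratio is in vitro microsomal clearance divided by Q, the species-specific hepatic blood flow (human or rat).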
# [8] = Apparent permeability of the compound in MDCK cells; format: ADME, cell-based, Canis lupus familiaris; details: dog; method in brief: as §1
# [9] = Fraction unbound in rat brain at 0.1 to 10 uM after 6 hrs by LC-MS/MS analysis; format: ADME, tissue-based
# [10] = Extraction ratio in human liver microsomes at 1 uM after 1 hr by LC-MS/MS analysis; format: ADME; details: read-out: ERH; method in brief: as §2
# Cytochrome P450 2C8 = biological target: T2, Cytochrome P450 2C8 (Homo sapiens, UniProt P10632); assay: Inhibition of CYP2C8 in human liver microsomes using paclitaxel as substrate up to 10 uM by LC-MS/MS analysis; format: ADME
# T2 sequence (P10632 whole entry): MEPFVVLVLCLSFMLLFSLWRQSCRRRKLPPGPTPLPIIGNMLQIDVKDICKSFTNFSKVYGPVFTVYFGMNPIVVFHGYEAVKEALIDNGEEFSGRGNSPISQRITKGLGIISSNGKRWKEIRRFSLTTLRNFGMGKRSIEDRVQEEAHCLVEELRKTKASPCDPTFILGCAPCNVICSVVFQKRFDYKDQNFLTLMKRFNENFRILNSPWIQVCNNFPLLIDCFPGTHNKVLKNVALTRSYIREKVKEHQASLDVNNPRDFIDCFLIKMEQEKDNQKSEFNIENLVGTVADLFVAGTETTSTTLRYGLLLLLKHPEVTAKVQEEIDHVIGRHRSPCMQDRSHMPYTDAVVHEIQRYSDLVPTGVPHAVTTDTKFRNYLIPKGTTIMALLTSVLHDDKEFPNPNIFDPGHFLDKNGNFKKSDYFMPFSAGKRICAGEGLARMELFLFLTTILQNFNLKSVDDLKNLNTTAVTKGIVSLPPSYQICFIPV
# Cytochrome P450 1A2 = biological target: T3, Cytochrome P450 1A2 (Homo sapiens, UniProt P05177); assay: Inhibition of CYP1A2 in human liver microsomes using phenacetin as substrate up to 10 uM by LC-MS/MS analysis; format: ADME
# T3 sequence (P05177 whole entry): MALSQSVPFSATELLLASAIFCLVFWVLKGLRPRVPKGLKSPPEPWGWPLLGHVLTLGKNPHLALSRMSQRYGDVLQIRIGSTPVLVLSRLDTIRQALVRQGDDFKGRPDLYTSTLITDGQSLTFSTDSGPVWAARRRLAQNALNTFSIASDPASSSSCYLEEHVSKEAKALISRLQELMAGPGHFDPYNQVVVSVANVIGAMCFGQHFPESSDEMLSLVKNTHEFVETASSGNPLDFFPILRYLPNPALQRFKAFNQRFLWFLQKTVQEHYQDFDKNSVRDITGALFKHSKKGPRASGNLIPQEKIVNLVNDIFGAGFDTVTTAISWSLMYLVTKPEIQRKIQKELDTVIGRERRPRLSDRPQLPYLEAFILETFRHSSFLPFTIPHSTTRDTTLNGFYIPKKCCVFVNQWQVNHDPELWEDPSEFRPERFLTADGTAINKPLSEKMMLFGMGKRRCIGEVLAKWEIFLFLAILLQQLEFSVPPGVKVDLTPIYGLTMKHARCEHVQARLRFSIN
# [11] = Ratio of drug level in brain to plasma in Sprague-Dawley rat at 1 mg/kg, iv and 5 mg/kg, po; format: ADME, organism-based; details: read-out: BPR
# [12] = Half life in Sprague-Dawley rat at 1 mg/kg, iv; format: ADME, organism-based; details: in vivo
# [13] = biological target: T4, Protein Gpr142 (Rattus norvegicus) (UniProt F1LWD8); assay: Agonist activity at rat GPR142 receptor
# T4 sequence (whole entry): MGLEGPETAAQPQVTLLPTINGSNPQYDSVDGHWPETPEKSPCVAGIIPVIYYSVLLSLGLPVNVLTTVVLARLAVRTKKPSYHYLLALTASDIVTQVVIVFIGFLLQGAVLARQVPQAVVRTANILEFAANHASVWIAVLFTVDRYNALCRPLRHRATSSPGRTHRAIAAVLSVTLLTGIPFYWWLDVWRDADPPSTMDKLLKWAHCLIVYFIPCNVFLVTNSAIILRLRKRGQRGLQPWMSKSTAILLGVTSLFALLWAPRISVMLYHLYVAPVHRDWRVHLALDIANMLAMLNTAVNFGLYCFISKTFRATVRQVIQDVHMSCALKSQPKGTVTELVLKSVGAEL
# [14] = Oral bioavailability in Sprague-Dawley rat at 5 mg/kg; format: ADME, organism-based; details: in vivo
# [15] = biological target: T5, Probable G-protein coupled receptor 139 (Homo sapiens) (UniProt Q6DWJ6); assay: Total binding affinity to human GPR139 receptor expressed in CHO-TRex cells at 10 nM after 60 mins by scintillation counting; format: cell-based
# T5 sequence (whole entry): T1 sequence (Q6DWJ6 whole entry)
# Method in brief: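 Whole CHO-TRex cells stably expressing human GPR139 were incubated with 10 nM of the tritiated ligand to measure total binding. Nonspecific binding was defined by blocking with 10 μM of an unlabelled reference GPR139 agonist. Specific binding was taken as total minus nonspecific.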
# [16] = Cmax in Sprague-Dawley rat at 5 mg/kg, po; format: ADME, organism-based; set-up: dose 5 mg/kg, route oral; details: in vivo
# [17] = AUC in Sprague-Dawley rat at 1 mg/kg, iv and 5 mg/kg, po; format: ADME, organism-based; details: in vivo
# [18] = Volume of distribution at steady state in Sprague-Dawley rat at 1 mg/kg, iv and 5 mg/kg, po; format: ADME, organism-based; details: in vivo, read-out: Vdss
# [19] = Clearance in Sprague-Dawley rat at 1 mg/kg, iv; format: ADME, organism-based; details: in vivo
smiles,measurement,setting,value
C[C@@H](NC(=O)CNC(=O)c1cccc(Cl)c1)c1ccccc1,EC50,[1],2100 nM
COc1cccc(C(=O)NCC(=O)N[C@H](C)c2ccccc2)c1,EC50,[1],1700 nM
C[C@H](NC(=O)CNCc1cccc(Cl)c1)c1ccccc1,EC50,[1],> 10000 nM
C[C@H](NC(=O)CNC(=O)c1cccc(Cl)c1Cl)c1ccccc1,EC50,[1],52 nM
C[C@H](NC(=O)CNC(=O)c1cc(Cl)cc(Br)c1)c1ccccc1,EC50,[1],78 nM
C[C@H](NC(=O)CNC(=O)c1ccc(Cl)cc1)c1ccccc1,EC50,[1],118 nM
C[C@H](NC(=O)CNC(=O)c1cccc(F)c1)c1ccccc1,EC50,[1],54 nM
C[C@H](NC(=O)CNC(=O)c1cccc(C(F)(F)F)c1)c1ccccc1,EC50,[1],52 nM
COc1cc(OC)cc(C(=O)NNC(=O)Nc2cccc3ccccc23)c1,EC50,[1],43 nM
C[C@H](NC(=O)CNC(=O)c1ccc(Cl)c(Cl)c1)c1ccccc1,EC50,[1],193 nM
CC(NC(=O)CSC(=O)c1ccccc1)c1ccccc1 (stereo not given),EC50,[1],670 nM
COc1cc(OC)cc(C(=O)NCC(=O)N[C@@H](C)c2ccccc2)c1,EC50,[1],32 nM
Cc1cccc(C(=O)NCC(=O)N[C@@H](C)c2ccccc2)c1,EC50,[1],24 nM
C[C@H](NC(=O)CNC(=O)c1ccccc1)c1ccccc1,EC50,[1],162 nM
C[C@H](NC(=O)CNC(=O)c1ccccc1Cl)c1ccccc1,EC50,[1],150 nM
COc1cccc(C(=O)N[C@@H](Cc2ccccc2)C(=O)N[C@@H](C)c2ccccc2)c1,EC50,[1],10000 nM
C[C@H](NCCNC(=O)c1cccc(Cl)c1)c1ccccc1,EC50,[1],> 10000 nM
COc1cccc(C(=O)N[C@@H](C)C(=O)N[C@@H](C)c2ccccc2)c1,EC50,[1],66 nM
C[C@H](NC(=O)CNC(=O)c1cc(Cl)cc(Cl)c1)c1ccccc1,EC50,[1],46 nM
C[C@H](NC(=O)CNC(=O)c1cccc(C#N)c1)c1ccccc1,EC50,[1],59 nM
COc1cccc(C(=O)NCC(=O)N[C@@H](C)c2ccccc2)c1,efflux ratio,[2],5.5
same,inhibition (INH),Cytochrome P450 2C19,Not Active
same,solubility at 72 h,[3],> 35 µM
same,EC50,[1],33 nM
same,"fraction unbound at 6 h, up to 10 µM",[4],0.36
same,inhibition (INH),Cytochrome P450 2C9,Not Active
same,inhibition (INH),Cytochrome P450 2D6,Not Active
same,solubility at 72 h,[5],> 35 µM
same,"fraction unbound at 6 h, up to 10 µM",[6],0.14
same,inhibition (INH),Cytochrome P450 3A4,Not Active
same,"hepatic extraction ratio at 1 h, 1 µM",[7],0.8
same,Papp,[8],16 ×10⁻⁶ cm/s
same,"fraction unbound at 6 h, up to 10 µM",[9],0.16
same,"hepatic extraction ratio at 1 h, 1 µM",[10],0.3
same,inhibition (INH),Cytochrome P450 2C8,Not Active
same,inhibition (INH),Cytochrome P450 1A2,Not Active
C[C@H](NC(=O)CNC(=O)c1cccc(OC(F)(F)F)c1)c1ccccc1,EC50,[1],46 nM
C[C@H](NC(=O)CNC(=O)c1cc(F)cc(Cl)c1)c1ccccc1,EC50,[1],24 nM
COc1cccc(C(=O)N[C@@H](CO)C(=O)N[C@@H](C)c2ccccc2)c1,EC50,[1],283 nM
COc1cccc(C(=O)N[C@H](C)C(=O)N[C@@H](C)c2ccccc2)c1,EC50,[1],440 nM
C[C@H](NC(=O)CNC(=O)c1cc(Cl)ccc1Cl)c1ccccc1,EC50,[1],40 nM
C[C@H](NC(=O)CNC(=O)c1cccc(Cl)c1)c1ccccc1,efflux ratio,[2],1.7
same,inhibition (INH),Cytochrome P450 2C19,Not Active
same,Kp,[11],1.2
same,solubility at 72 h,[3],> 35 µM
same,"fraction unbound at 6 h, up to 10 µM",[4],0.25
same,inhibition (INH),Cytochrome P450 2C9,Not Active
same,half-life,[12],2.5 h
same,inhibition (INH),Cytochrome P450 2D6,Not Active
same,Activity,[13],inactive
same,solubility at 72 h,[5],> 35 µM
same,bioavailability,[14],49%
same,Activity,[15],Active
same,"fraction unbound at 6 h, up to 10 µM",[6],0.1
same,inhibition (INH),Cytochrome P450 3A4,Not Active
same,"hepatic extraction ratio at 1 h, 1 µM",[7],0.4
same,Papp,[8],32 ×10⁻⁶ cm/s
same,"fraction unbound at 6 h, up to 10 µM",[9],0.09
same,Cmax,[16],317 ng/mL
same,"hepatic extraction ratio at 1 h, 1 µM",[10],0.3
same,AUC,[17],683 ng·h/mL
same,inhibition (INH),Cytochrome P450 2C8,Not Active
same,Vd,[18],2.1 L/kg
same,inhibition (INH),Cytochrome P450 1A2,Not Active
same,clearance,[19],53 mL/min/kg

# Reference: ChEMBL document CHEMBL3632607, “Identification and SAR of Glycine Benzamides as Potent Agonists for the GPR139 Receptor” (ACS Med Chem Lett, 2015)
